Results taken from ChEMBL document CHEMBL1145542, “Discovery of a new class of potent, selective, and orally bioavailable CRTH2 (DP2) receptor antagonists for the treatment of allergic inflammatory diseases” (J Med Chem, 2008).

Tests used:
[1] = biological target: T1, Prostaglandin D2 receptor 2 (Homo sapiens, UniProt Q9Y5Y4); assay: Displacement of [3H]PGD2 from human CRTH2 receptor expressed in CHO cells; type: cell-based
T1 sequence (Q9Y5Y4 whole entry): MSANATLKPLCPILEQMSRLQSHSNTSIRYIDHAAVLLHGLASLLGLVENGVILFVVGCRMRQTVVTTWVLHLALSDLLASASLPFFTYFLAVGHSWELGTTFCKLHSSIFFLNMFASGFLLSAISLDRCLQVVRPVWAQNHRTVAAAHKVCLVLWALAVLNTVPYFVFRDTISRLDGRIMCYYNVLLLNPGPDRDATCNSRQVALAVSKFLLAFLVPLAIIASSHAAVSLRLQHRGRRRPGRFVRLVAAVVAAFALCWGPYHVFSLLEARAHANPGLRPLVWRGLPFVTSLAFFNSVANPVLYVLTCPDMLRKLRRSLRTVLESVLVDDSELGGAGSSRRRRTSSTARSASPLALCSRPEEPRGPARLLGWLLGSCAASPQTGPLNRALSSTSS
Summary of the method: (§1)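 Scintillation proximity competition assay: 2–5 µg human or mouse CRTH2 membranes (nitrogen-cavitation, differential centrifugation) with WGA-SPA beads and 1.5 nM [3H]PGD2 in 10 mM HEPES/KOH pH 7.4, 10 mM MnCl2, protease inhibitors, 1% Me2SO, 90 min shaking at room temperature. Nonspecific binding with 1 µM PGD2. Ki by Cheng–Prusoff, mean of ≥3 independent experiments.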

[2] = Intrinsic clearance per mg of protein in human liver microsomes at 3 uM; type: ADME, Microsome
Summary of the method: (§2)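 Rat or human liver microsomes (0.5 mg/mL final) in 0.1 M phosphate pH 7.4 with 3 µM compound (1% DMSO), preincubated at 37 °C, started with 1 mM NADPH. Quenched with cold acetonitrile at 0, 15, 30, 45 min; LC/MS-MS of compound disappearance gives intrinsic clearance.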

[3] = Inhibition of prostanoid FP receptor
[4] = Inhibition of prostanoid EP3 receptor
[5] = Intrinsic clearance per mg of protein in rat liver microsomes at 3 uM; type: ADME, Microsome; summary of the method: as §2
[6] = biological target: T1, Prostaglandin D2 receptor 2; assay: Antagonist activity at human CRTH2 receptor expressed in CHO cell membrane by [35S]GTP-gamma-S binding assay; type: functional, cell membranes
Summary of the method: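 [35S]GTPγS binding at 30 °C on 10 µg human CRTH2 membranes in 20 mM HEPES/KOH pH 7.4, 10 mM MgCl2, 10 µg/mL saponin, 3 µM GDP, 150 mM NaCl, 2% Me2SO. PGD2 preincubation 10 min (antagonist mode: 80 nM PGD2), then 0.15 nM [35S]GTPγS for 30 min. Nonspecific binding with 10 µM GTPγS; stopped by centrifugation, scintillation counting.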

[7] = biological target: T2, Prostaglandin D2 receptor (Homo sapiens, UniProt Q13258); assay: Inhibition of prostaglandin D2 receptor
T2 sequence (Q13258 whole entry): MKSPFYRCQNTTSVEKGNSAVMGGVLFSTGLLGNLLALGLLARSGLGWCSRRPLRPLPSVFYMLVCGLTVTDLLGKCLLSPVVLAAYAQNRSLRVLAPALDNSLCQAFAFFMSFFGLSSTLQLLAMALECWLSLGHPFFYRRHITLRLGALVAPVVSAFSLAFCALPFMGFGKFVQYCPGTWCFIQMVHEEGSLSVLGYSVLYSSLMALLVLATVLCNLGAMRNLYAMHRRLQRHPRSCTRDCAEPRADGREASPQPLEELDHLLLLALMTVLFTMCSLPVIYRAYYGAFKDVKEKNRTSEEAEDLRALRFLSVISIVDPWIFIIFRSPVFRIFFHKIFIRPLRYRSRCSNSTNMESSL

[8] = biological target: Prostaglandin E2 receptor EP2 subtype (Homo sapiens, UniProt P43116); assay: Inhibition of prostanoid EP2 receptor
[9] = Lipophilicity, log D of the compound; type: physicochemical; settings: octanol/water
[10] = Inhibition of prostanoid EP4 receptor
[11] = biological target: T3, Prostaglandin D2 receptor 2 (Mus musculus, UniProt Q9Z2J6); assay: Displacement of [3H]PGD2 from mouse CRTH2 receptor expressed in HEK293 cells; type: cell-based; summary of the method: as §1
T3 sequence (Q9Z2J6 whole entry): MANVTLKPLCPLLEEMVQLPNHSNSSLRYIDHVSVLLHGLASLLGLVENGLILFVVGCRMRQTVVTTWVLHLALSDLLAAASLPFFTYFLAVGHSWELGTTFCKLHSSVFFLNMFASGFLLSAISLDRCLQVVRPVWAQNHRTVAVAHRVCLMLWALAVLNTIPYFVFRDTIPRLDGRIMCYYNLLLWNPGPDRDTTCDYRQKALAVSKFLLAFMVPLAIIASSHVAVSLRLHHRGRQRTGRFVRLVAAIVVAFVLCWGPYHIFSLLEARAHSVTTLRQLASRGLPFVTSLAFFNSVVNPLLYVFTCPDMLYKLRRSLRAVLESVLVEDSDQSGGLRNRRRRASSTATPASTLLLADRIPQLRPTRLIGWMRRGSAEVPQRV

[12] = biological target: Cytochrome P450 3A4 (Homo sapiens, UniProt P08684); assay: Inhibition of human recombinant CYP3A4; type: ADME
Summary of the method: (§3)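 Human recombinant CYP1A2, 2C9, 2C19, 2D6 and 3A4, each turning an isoform-specific fluorogenic substrate into a fluorescent product; test compound up to 10 µM final in 1% DMSO; fluorescence read-out.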

[13] = Apparent permeability across human Caco-2 cell membrane at 10 uM; type: ADME, cell-based
Summary of the method: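 Caco-2 monolayers grown 21 days on Transwell filters; TEER above 800 ohm·cm² required. 10 µM test compound in HBSS added apically (A to B) or basolaterally (B to A), 2 h at 37 °C. Both compartments sampled, analysed by LC/MS-MS.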

[14] = biological target: Cytochrome P450 2C9 (Homo sapiens, UniProt P11712); assay: Inhibition of human recombinant CYP2C9; type: ADME; summary of the method: as §3
[15] = biological target: T4, Cytochrome P450 1A2 (Homo sapiens, UniProt P05177); assay: Inhibition of human recombinant CYP1A2; type: ADME; summary of the method: as §3
T4 sequence (P05177 whole entry): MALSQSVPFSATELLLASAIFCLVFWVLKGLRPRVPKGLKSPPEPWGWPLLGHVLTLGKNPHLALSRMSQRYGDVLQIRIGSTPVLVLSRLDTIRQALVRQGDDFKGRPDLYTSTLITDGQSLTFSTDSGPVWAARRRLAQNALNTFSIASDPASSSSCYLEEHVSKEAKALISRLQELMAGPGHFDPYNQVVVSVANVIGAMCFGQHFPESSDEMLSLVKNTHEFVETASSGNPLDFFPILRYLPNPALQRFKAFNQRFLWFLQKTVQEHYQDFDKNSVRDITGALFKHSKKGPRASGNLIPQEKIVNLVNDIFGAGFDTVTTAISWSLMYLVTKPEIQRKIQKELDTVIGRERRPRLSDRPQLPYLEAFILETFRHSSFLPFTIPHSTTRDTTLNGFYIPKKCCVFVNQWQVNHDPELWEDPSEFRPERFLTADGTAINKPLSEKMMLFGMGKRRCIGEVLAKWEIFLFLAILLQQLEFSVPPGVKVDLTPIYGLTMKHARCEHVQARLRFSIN

[16] = biological target: Cytochrome P450 2C19 (Homo sapiens, UniProt P33261); assay: Inhibition of human recombinant CYP2C19; type: ADME; summary of the method: as §3
[17] = biological target: Cytochrome P450 2D6 (Homo sapiens, UniProt P10635); assay: Inhibition of human recombinant CYP2D6; type: ADME; summary of the method: as §3
Cytochrome P450 2D6, sequence (P10635 whole entry): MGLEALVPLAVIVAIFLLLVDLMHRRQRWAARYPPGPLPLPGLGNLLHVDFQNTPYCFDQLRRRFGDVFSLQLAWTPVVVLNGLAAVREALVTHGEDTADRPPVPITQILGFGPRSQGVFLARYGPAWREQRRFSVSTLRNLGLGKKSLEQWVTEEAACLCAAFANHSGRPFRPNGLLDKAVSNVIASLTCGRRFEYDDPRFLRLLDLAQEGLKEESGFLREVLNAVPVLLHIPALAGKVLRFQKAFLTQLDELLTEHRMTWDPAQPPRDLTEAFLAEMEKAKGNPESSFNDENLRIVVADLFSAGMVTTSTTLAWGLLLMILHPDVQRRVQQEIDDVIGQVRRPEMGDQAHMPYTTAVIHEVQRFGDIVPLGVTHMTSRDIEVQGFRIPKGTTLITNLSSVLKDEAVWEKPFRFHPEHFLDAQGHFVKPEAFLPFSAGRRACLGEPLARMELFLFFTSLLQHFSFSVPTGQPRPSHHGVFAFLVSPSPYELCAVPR

Prostaglandin E2 receptor EP2 subtype, sequence (P43116 whole entry): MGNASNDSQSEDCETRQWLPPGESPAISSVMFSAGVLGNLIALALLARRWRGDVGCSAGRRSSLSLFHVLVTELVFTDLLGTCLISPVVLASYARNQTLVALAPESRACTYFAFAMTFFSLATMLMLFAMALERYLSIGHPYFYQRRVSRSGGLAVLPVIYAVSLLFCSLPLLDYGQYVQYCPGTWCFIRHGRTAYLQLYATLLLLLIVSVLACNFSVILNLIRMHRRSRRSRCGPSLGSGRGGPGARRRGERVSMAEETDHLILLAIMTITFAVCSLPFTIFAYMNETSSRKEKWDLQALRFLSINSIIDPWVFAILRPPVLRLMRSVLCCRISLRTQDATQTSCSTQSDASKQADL
Cytochrome P450 2C19, sequence (P33261 whole entry): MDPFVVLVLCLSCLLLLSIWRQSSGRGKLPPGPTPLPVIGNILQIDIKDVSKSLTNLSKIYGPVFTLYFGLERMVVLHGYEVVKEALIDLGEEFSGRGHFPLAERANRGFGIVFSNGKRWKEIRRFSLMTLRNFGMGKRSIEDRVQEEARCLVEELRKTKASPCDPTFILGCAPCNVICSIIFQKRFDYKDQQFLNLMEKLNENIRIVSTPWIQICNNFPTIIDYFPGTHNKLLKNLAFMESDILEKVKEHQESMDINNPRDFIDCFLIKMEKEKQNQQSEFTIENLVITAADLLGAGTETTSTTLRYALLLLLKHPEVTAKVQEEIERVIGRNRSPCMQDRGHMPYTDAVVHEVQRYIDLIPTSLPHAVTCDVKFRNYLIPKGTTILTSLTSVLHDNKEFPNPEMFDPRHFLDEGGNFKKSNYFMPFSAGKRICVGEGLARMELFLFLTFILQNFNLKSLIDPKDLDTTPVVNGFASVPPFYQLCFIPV
Cytochrome P450 3A4, sequence (P08684 whole entry, canonical isoform): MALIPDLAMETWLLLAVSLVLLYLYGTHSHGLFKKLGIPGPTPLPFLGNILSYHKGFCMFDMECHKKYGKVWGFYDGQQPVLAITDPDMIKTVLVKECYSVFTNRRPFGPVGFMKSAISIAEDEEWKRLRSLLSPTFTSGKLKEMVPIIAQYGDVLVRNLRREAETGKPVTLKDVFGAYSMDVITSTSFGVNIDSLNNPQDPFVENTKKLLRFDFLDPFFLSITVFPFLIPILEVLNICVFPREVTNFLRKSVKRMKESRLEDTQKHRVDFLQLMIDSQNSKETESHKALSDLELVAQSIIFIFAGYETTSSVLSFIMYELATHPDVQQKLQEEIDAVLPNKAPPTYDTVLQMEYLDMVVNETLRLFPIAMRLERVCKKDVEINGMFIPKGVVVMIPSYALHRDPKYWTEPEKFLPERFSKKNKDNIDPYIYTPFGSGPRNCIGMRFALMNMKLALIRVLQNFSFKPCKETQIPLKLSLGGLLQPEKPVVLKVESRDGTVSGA
Cytochrome P450 2C9, sequence (P11712 whole entry): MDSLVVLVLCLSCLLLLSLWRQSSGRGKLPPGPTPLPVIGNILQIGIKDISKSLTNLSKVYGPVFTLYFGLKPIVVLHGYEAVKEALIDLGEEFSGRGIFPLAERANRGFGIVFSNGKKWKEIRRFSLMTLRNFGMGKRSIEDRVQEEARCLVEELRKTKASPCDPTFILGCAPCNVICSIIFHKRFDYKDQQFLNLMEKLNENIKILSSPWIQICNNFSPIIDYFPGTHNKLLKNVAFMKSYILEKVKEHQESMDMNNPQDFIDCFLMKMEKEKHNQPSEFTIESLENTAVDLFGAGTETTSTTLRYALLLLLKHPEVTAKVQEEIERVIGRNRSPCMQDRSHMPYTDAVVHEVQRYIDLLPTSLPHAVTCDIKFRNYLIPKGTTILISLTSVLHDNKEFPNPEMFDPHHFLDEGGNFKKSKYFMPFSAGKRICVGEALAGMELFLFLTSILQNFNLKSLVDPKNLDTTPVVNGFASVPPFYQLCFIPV

Ki [1] | microsomal CLint at 3 µM [2] | IC50 [3] | IC50 [4] | microsomal CLint at 3 µM [5] | IC50 [6] | IC50 [7] | IC50 [8] | logD [9] | IC50 [10] | Ki [11] | IC50 [12] | Papp at 10 µM [13] | IC50 [14] | IC50 [15] | IC50 [16] | IC50 [17] | Compound
0.023 µM | 3 µL/min/mg | > 30 µM | > 30 µM | 8 µL/min/mg | 0.107 µM | > 30 µM | > 30 µM | -0.4 | > 30 µM | 0.033 µM |  |  |  |  |  |  | O=C(O)CN1C(=O)[C@@]2(CC(=O)N(Cc3cccc(Cl)c3)C2=O)c2cc(Cl)ccc21
0.196 µM |  |  |  | 9 µL/min/mg | 0.418 µM |  |  |  |  | 0.15 µM | > 10 µM | 3 ×10⁻⁶ cm/s | > 10 µM | > 10 µM | > 10 µM | > 10 µM | O=C(O)CN1C(=O)C2(CC(=O)N(Cc3ccccc3)C2=O)c2cc(Cl)ccc21 (stereo unspecified)
